# Measured values: ChEMBL document CHEMBL1154096, “Design, synthesis and anticancer evaluation of novel tetrahydroquinoline derivatives containing sulfonamide moiety” (Eur J Med Chem, 2009)
# Tested on: MCF7
# Assay: Cytotoxicity against human MCF7 cells after 48 hrs by SRB assay
# Assay type: functional, cell-based
# Conditions: MCF7, 48 h
# Outline: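 Cells seeded at 10⁴/well and left 24 h to attach. Compounds dissolved in DMSO, diluted in saline and added to the monolayer in triplicate wells per dose, then incubated 48 h at 37 °C in 5% CO₂. Cells were fixed and stained 30 min with 0.4% SRB in 1% acetic acid, washed four times with 1% acetic acid, and the dye recovered in Tris–EDTA. Absorbance was read, and surviving fraction plotted against concentration.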
row,Structure (SMILES),IC50 [µg/mL]
1,Cc1c2c(nc3[nH]c(=S)n(-c4ccc(S(=O)(=O)Nc5ncccn5)cc4)c(=N)c13)CC(C)(C)CC2=O,9.19
2,Cc1cc(NS(=O)(=O)c2ccc(-n3c(=S)[nH]c4nc5c(c(C)c4c3=N)C(=O)CC(C)(C)C5)cc2)no1,> 10
3,Cc1c2c(nc3ncn(-c4ccc(S(N)(=O)=O)cc4)c(=N)c13)CC(C)(C)CC2=O,1.5
4,Cc1cc(NS(=O)(=O)c2ccc(-n3cnc4nc5c(c(C)c4c3=N)C(=O)CC(C)(C)C5)cc2)no1,2.6
5,Cc1cc(NS(=O)(=O)c2ccc(-n3c(=S)[nH]c4nc5c(c(C)c4c3=N)CCCC5)cc2)no1,2.62
6,Cc1c2c(nc3[nH]c(=S)n(-c4ccc(S(N)(=O)=O)cc4)c(=N)c13)CCCC2,0.95
7,Cc1c(C#N)c(/N=C/Nc2ccc(S(N)(=O)=O)cc2)nc2c1C(=O)CC(C)(C)C2,2.62
8,Cc1cc(NS(=O)(=O)c2ccc(N/C=N/c3nc4c(c(C)c3C#N)C(=O)CC(C)(C)C4)cc2)no1,1.9
9,Cc1c2c(nc3[nH]c(=S)n(-c4ccc(S(=O)(=O)NC(=N)N)cc4)c(=N)c13)CCCC2,1.28
10,Cc1cc(NS(=O)(=O)c2ccc(N/C=N/c3nc4c(c(C)c3C#N)CCCC4)cc2)no1,1.95
11,Cc1c(C#N)c(/N=C/Nc2ccc(S(N)(=O)=O)cc2)nc2c1CCCC2,> 10
12,Cc1c2c(nc3[nH]c(=S)n(-c4ccc(S(=O)(=O)NC(=N)N)cc4)c(=N)c13)CC(C)(C)CC2=O,5.17
13,Cc1c2c(nc3[nH]c(=S)n(-c4ccc(S(=O)(=O)Nc5ncccn5)cc4)c(=N)c13)CCCC2,1.48
14,Cc1c2c(nc3[nH]c(=S)n(-c4ccc(S(N)(=O)=O)cc4)c(=N)c13)CC(C)(C)CC2=O,4
